Reference: ChEMBL document CHEMBL4316602, “Investigating the promiscuity of the chloramphenicol nitroreductase from Haemophilus influenzae towards the reduction of 4-nitrobenzene derivatives” (Bioorg Med Chem Lett, 2019)

What was measured:
Assay type in all cases: ADME; call rule not given here
[1] = Substrate activity at recombinant Haemophilus influenzae Chloramphenicol nitroreductase expressed in Escherichia coli assessed as benzoic acid formation at 1 mM measured after 24 hrs at pH 8 under 37 degC by LC-MS analysis; details: pH 8, 24 h, 1000 µM
How it was run: (§1)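 50 mM Tris-HCl pH 8.0 holding 1 mM nitro compound, 5 µM CNR and 100 µM NADPH. NADPH is regenerated by 40 mM glucose plus 4 µM glucose dehydrogenase. Incubated 24 h at 37 °C, then extracted with EtOAc, dried, redissolved in MeOH and analysed by LCMS for reduction products.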

[2] = Substrate activity at recombinant Haemophilus influenzae Chloramphenicol nitroreductase expressed in Escherichia coli assessed as 4-aminoether formation at 1 mM measured after 24 hrs at pH 8 under 37 degC by LC-MS analysis; details: pH 8, 24 h, 1000 µM; how it was run: as §1
[3] = Substrate activity at recombinant Haemophilus influenzae Chloramphenicol nitroreductase expressed in Escherichia coli assessed as hydroxylamine formation at 1 mM measured after 24 hrs at pH 8 under 37 degC by LC-MS analysis; details: pH 8, 24 h, 1000 µM; how it was run: as §1
[4] = Substrate activity at recombinant Haemophilus influenzae Chloramphenicol nitroreductase expressed in Escherichia coli at 150 uM measured at 30 sec interval for 60 mins in presence of NADPH at pH 8; details: pH 8, 1 h
How it was run: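 Each nitro compound at 150 µM in 50 mM Tris-HCl pH 8.0 with 1.0 mM NADPH. Started with 1 µM CNR and read at 340 nm (NADPH) every 30 s for 60 min. Initial rates were taken from the first 5 min and expressed as % of the chloramphenicol rate.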

[5] = Substrate activity at recombinant Haemophilus influenzae Chloramphenicol nitroreductase expressed in Escherichia coli at 150 uM measured at 30 sec interval for 60 mins in presence of NADPH at 50 degC; details: 1 h
[6] = tested on: Chloramphenicol nitroreductase; assay: Substrate activity at recombinant Haemophilus influenzae Chloramphenicol nitroreductase expressed in Escherichia coli assessed as Km measured at 30 sec interval for 30 mins in presence of NADPH at 37 degC by Michaelis-Menton plot analysis
How it was run: (§2)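 Chloramphenicol varied 0–2500 µM (0, 1, 5, 10, 50, 100, 250, 500, 2500) with 0.4 µM CNR, 750 µM NADPH, 50 mM Tris-HCl pH 8.0, at 37 or 50 °C. NADPH consumption was followed at 340 nm every 30 s for 30 min. Initial rates came from the first 2–5 min, fitted to Michaelis–Menten for kcat and Km.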

[7] = tested on: Chloramphenicol nitroreductase; assay: Substrate activity at recombinant Haemophilus influenzae Chloramphenicol nitroreductase expressed in Escherichia coli assessed as Km measured at 30 sec interval for 30 mins in presence of NADPH at 50 degC by Michaelis-Menton plot analysis; how it was run: as §2
[8] = Substrate activity at recombinant Haemophilus influenzae Chloramphenicol nitroreductase expressed in Escherichia coli assessed as Kcat measured at 30 sec interval for 30 mins in presence of NADPH at 37 degC by Michaelis-Menton plot analysis; details: 0.5 h; how it was run: as §2
[9] = Substrate activity at recombinant Haemophilus influenzae Chloramphenicol nitroreductase expressed in Escherichia coli assessed as Kcat measured at 30 sec interval for 30 mins in presence of NADPH at 50 degC by Michaelis-Menton plot analysis; details: 0.5 h; how it was run: as §2
[10] = Substrate activity at recombinant Haemophilus influenzae Chloramphenicol nitroreductase expressed in Escherichia coli assessed as ratio Kcat to Km measured at 30 sec interval for 30 mins in presence of NADPH at 37 degC by Michaelis-Menton plot analysis; details: 0.5 h; how it was run: as §2
[11] = Substrate activity at recombinant Haemophilus influenzae Chloramphenicol nitroreductase expressed in Escherichia coli assessed as ratio of Kcat to Km measured at 30 sec interval for 30 mins in presence of NADPH at 50 degC by Michaelis-Menton plot analysis; details: 0.5 h; how it was run: as §2

**Q.** With O=C(OCc1ccc([N+](=O)[O-])cc1)c1ccc(Cl)cc1F as the compound, how does the Activity [1] read?
**A.** Active

**Q.** Which Activity [2] does the source give for O=[N+]([O-])c1ccc(COCc2ccc(Br)cc2)cc1 here?
**A.** Active

**Q.** What about the Activity [3] of the same compound?
**A.** Active

**Q.** Which Activity [1] does the source give for O=C(OCc1ccc([N+](=O)[O-])cc1)c1ccc(Cl)cc1 here?
**A.** Active

**Q.** With O=C(N[C@H](CO)[C@H](O)c1ccc([N+](=O)[O-])cc1)C(Cl)Cl [CHLORAMPHENICOL] as the compound, how does the Activity [4] read?
**A.** Active

**Q.** And the Activity [5]?
**A.** Active

**Q.** And the Km at 0.5 h [6]?
**A.** 273 µM

**Q.** What about the Km at 0.5 h [7] of the same compound?
**A.** 191 µM

**Q.** What about the Kcat [8] of the same compound?
**A.** 61 s⁻¹

**Q.** And the Kcat [9]?
**A.** 65 s⁻¹

**Q.** What about the Kcat/Km [10] of the same compound?
**A.** 220000 M⁻¹ s⁻¹

**Q.** What about the Kcat/Km [11] of the same compound?
**A.** 340000 M⁻¹ s⁻¹
